Assay results reported in publication PMC9312093 (ACS Bio & Med Chem Au, 2022).

Molecular target: T1, human ERO1α (Homo sapiens, UniProt Q96HE7, C104A/C131A/C166A)
T1 sequence (Q96HE7 22-468 C104A/C131A/C166A): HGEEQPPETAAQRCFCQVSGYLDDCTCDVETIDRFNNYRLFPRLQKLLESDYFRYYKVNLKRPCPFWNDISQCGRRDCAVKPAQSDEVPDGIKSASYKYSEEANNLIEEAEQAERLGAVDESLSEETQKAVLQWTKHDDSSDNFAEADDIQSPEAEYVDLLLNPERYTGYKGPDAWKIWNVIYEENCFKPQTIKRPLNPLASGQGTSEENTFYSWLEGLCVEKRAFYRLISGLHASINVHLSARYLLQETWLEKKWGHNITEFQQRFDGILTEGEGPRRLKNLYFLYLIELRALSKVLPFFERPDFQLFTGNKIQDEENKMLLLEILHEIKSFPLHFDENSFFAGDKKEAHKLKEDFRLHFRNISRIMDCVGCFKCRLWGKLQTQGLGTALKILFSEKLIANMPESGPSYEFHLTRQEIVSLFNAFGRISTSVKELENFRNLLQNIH
Assay: Recombinant ERO1α enzyme assay
Format: biochemical
Conditions: up to 200 µM; FAD covalent modifiers
Procedure, shortened: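 Hyperactive human ERO1α (a.a. 22-468, C104A/C131A/C166A) and human PDI (a.a. 18-479) were used, each at 0.0625 mg/mL, with rising test compound concentrations. Activity was quantified by Amplex Red. Data are mean ± S.D. of 3 independent experiments, each run in triplicate.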

N[C@@H]1C[C@H]1c1ccccc1 (racemic) [tranylcypromine]
inhibition of ERO1α activity, concentration-response: did not inhibit
